Experimental data: ChEMBL document CHEMBL1147044, “Design of helical, oligomeric HIV-1 fusion inhibitor peptides with potent activity against enfuvirtide-resistant virus” (Proc Natl Acad Sci U S A, 2007)
Values after ≈ are worked out from the molar mass of the structure shown.

Columns and labels:
[1] = test system: Human immunodeficiency virus 1; test: Antiviral activity against HIV1 098-T1249 isolate infected in human PBMCs by reverse transcriptase assay; format: functional, organism-based
Outline: (§1)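 CD8-depleted activated PBMC targets infected at high MOI by spinoculation; infected cells incubated with uninfected targets at 2 × 10⁵ cells per well with serially diluted peptide for 9 days. Fresh compound added and samples taken every 2–3 days. Replication read by reverse transcriptase assay; IC50 from reduction in RT signal relative to infected untreated wells.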

[2] = test system: Human immunodeficiency virus 1; test: Antiviral activity against HIV1 098-T651 isolate infected in human PBMCs by reverse transcriptase assay; format: functional, organism-based; outline: as §1
[3] = test system: Human immunodeficiency virus 1; test: Antiviral activity against HIV1 098-T20 isolate infected in human PBMCs by reverse transcriptase assay; format: functional, organism-based; outline: as §1
[4] = test system: Human immunodeficiency virus 1; test: Binding affinity to HIV1 gp41 heptad repeat 1 region assessed as thermal stability of HR1/HR2 peptide bundle complex at 1 uM in presence of 8M urea
[5] = Clearance in cynomolgus monkey at 1 to 2 mg/kg, iv; format: ADME, organism-based, Macaca fascicularis; parameters: dose 1-2 mg/kg, route intravenous; conditions: in vivo
Outline: (§2)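 Male cynomolgus monkeys received a single i.v. dose of about 1–2 mg/kg in isotonic phosphate-mannitol vehicle, given as cassettes (typically n ≤ 8). Plasma was protein-precipitated with 0.5% formic acid in acetonitrile and peptide measured by reversed-phase HPLC. Parameters were fitted with mono- or biexponential models.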

[6] = test system: Human immunodeficiency virus 1; test: Antiviral activity against HIV1 098 isolate infected in human PBMCs by reverse transcriptase assay; format: functional, organism-based; outline: as §1
[7] = Half life in cynomolgus monkey at 1 to 2 mg/kg, iv; format: ADME, organism-based, Macaca fascicularis; parameters: dose 1-2 mg/kg, route intravenous; conditions: in vivo; outline: as §2
[8] = test system: Human immunodeficiency virus 1; test: Antiviral activity against HIV1 3B infected in human PBMCs by reverse transcriptase assay; format: functional, organism-based; conditions: Human immunodeficiency virus 1, 3B; outline: as §1

Which IC50 [1] does the source give for CC[C@H](C)[C@H](NC(=O)[C@H](CC(C)C)NC(=O)[C@H](CO)NC(=O)[C@H](Cc1cnc[nH]1)NC(=O)[C@@H](NC(=O)[C@H](CC(C)C)NC(=O)[C@H](CO)NC(=O)[C@@H](NC(=O)[C@H](Cc1ccc(O)cc1)NC(=O)[C@H](CC(N)=O)NC(=O)[C@H](CC(N)=O)NC(=O)[C@@H](NC(=O)[C@H](CCC(=O)O)NC(=O)[C@H](CCCNC(=N)N)NC(=O)[C@H](CC(=O)O)NC(=O)[C@H](Cc1c[nH]c2ccccc12)NC(=O)[C@H](CCC(=O)O)NC(=O)[C@H](CCSC)NC(=O)[C@H](Cc1c[nH]c2ccccc12)NC(=O)[C@@H](NC(=O)[C@@H](N)CCSC)[C@@H](C)O)[C@@H](C)CC)[C@@H](C)O)[C@@H](C)CC)C(=O)N[C@@H](CCC(=O)O)C(=O)N[C@@H](CCC(=O)O)C(=O)N[C@@H](CO)C(=O)N[C@@H](CCC(N)=O)C(=O)N[C@@H](CC(N)=O)C(=O)N[C@@H](CCC(N)=O)C(=O)N[C@@H](CCC(N)=O)C(=O)N[C@@H](CCC(=O)O)C(=O)N[C@@H](CCCCN)C(=O)N[C@@H](CC(N)=O)C(=O)N[C@@H](CCC(=O)O)C(=O)N[C@@H](CCC(N)=O)C(=O)N[C@@H](CCC(=O)O)C(=O)N[C@@H](CC(C)C)C(=O)N[C@@H](CC(C)C)C(=O)N[C@@H](CCC(=O)O)C(=O)N[C@@H](CC(C)C)C(=O)O here?
Its IC50 is 0.137 µg/mL (≈ 29 nM).

What about the IC50 [2] of the same compound?
The IC50 was 4.97 µg/mL (≈ 1050 nM).

What about the IC50 [3] of the same compound?
The IC50 was 0.039 µg/mL (≈ 8.26 nM).

And the Tm [4]?
Its Tm is 74 °C.

And the clearance [5]?
The clearance was 6.2 mL/min/kg.

And the IC50 [6]?
The IC50 was 0.032 µg/mL (≈ 6.78 nM).

What about the half-life [7] of the same compound?
The half-life was 1.2 h.

What about the IC50 [8] of the same compound?
The IC50 was 0.008 µg/mL (≈ 1.69 nM).
